Values belong to the compound of their own block, whether it stands above or below them.
Tests used:
[1] = biological target: Tyrosine-protein kinase Fyn (Homo sapiens) (UniProt P06241); assay: Binding affinity to FYN assessed as percentage of kinase remaining bound to the bead at 1 uM by T7 phage display based binding assay
In short: (§1)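 Competition binding assay run by a contract lab. Each kinase was expressed as a fusion to T7 phage, full-length for small kinases and catalytic domain for large ones. Phage were mixed with an immobilized known kinase inhibitor on streptavidin magnetic beads and with test compound at a single 1 μM. Kinase/phage still bound to the beads was quantified by qPCR and expressed as % of DMSO control.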

[2] = biological target: RAC-beta serine/threonine-protein kinase (Homo sapiens) (UniProt P31751); assay: Inhibition of PKBbeta assessed as remaining enzyme activity at 1 uM relative to DMSO
In short: (§2)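 Radiometric kinase assay run robotically at room temperature for 30 min. Contained 10 mM magnesium acetate and [γ-33P]ATP (800 cpm/pmol) at 5, 20 or 50 μM, chosen per kinase to be at or below its ATP Km. Reactions were started with MgATP, stopped with orthophosphoric acid and spotted onto P81 filters. Result is mean % activity of duplicates at one inhibitor concentration versus DMSO control.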

[3] = biological target: Fibroblast growth factor receptor 1 (Homo sapiens) (UniProt P11362); assay: Inhibition of FGF-R1 assessed as remaining enzyme activity at 1 uM relative to DMSO
In short: (§3)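 Dundee kinase panel, radiometric: [γ-33P]ATP (800 cpm/pmol) at 5, 20 or 50 μM, at or below each kinase's ATP Km; 10 mM magnesium acetate; robotic, room temperature, 30 min. Reactions started with MgATP, stopped with orthophosphoric acid, spotted onto P81 filters. Inhibitor tested at a single concentration; mean % activity of duplicates relative to DMSO control.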

[4] = biological target: Interleukin-1 receptor-associated kinase 4 (Homo sapiens) (UniProt Q9NWZ3); assay: Inhibition of IRAK4 assessed as remaining enzyme activity at 1 uM relative to DMSO; in short: as §3
[5] = biological target: Mitogen-activated protein kinase kinase kinase kinase 2 (Homo sapiens) (UniProt Q12851); assay: Inhibition of GCK assessed as remaining enzyme activity at 1 uM relative to DMSO; in short: as §3
[6] = biological target: Serine/threonine-protein kinase NLK (Homo sapiens) (UniProt Q9UBE8); assay: Binding affinity to NLK assessed as percentage of kinase remaining bound to the bead at 1 uM by T7 phage display based binding assay; in short: as §1
[7] = biological target: Serine/threonine-protein kinase pim-1 (Homo sapiens) (UniProt P11309); assay: Inhibition of PIM1 assessed as remaining enzyme activity at 1 uM relative to DMSO; in short: as §2
[8] = biological target: Eukaryotic elongation factor 2 kinase (Homo sapiens) (UniProt O00418); assay: Inhibition of EF2K assessed as remaining enzyme activity at 1 uM relative to DMSO
In short: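 Radiometric kinase assay run robotically at room temperature for 30 min, linear in time and enzyme. Conditions: 10 mM magnesium acetate, [γ-33P]ATP (800 cpm/pmol) at 5, 20 or 50 μM per kinase, at or below its ATP Km. Started with MgATP and stopped with orthophosphoric acid, then spotted on P81 filters. Reported as mean % activity of duplicates versus DMSO controls.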

[9] = biological target: Proto-oncogene tyrosine-protein kinase receptor Ret (Homo sapiens) (UniProt P07949); assay: Binding affinity to RET assessed as percentage of kinase remaining bound to the bead at 1 uM by T7 phage display based binding assay; in short: as §1
[10] = biological target: Protein-tyrosine kinase 6 (Homo sapiens) (UniProt Q13882); assay: Binding affinity to BRK assessed as percentage of kinase remaining bound to the bead at 1 uM by T7 phage display based binding assay; in short: as §1
[11] = biological target: Ribosomal protein S6 kinase alpha-6 (Homo sapiens) (UniProt Q9UK32); assay: Binding affinity to RSK4 kinase domain 2 C-terminal assessed as percentage of kinase remaining bound to the bead at 1 uM by T7 phage display based binding assay; in short: as §1
[12] = biological target: Serine/threonine-protein kinase PAK 4 (Homo sapiens) (UniProt O96013); assay: Inhibition of PAK4 assessed as remaining enzyme activity at 1 uM relative to DMSO; in short: as §2
[13] = biological target: Serine/threonine-protein kinase pim-3 (Homo sapiens) (UniProt Q86V86); assay: Inhibition of PIM3 assessed as remaining enzyme activity at 1 uM relative to DMSO; in short: as §2
[14] = biological target: Serine/threonine-protein kinase D1 (Homo sapiens) (UniProt Q15139); assay: Inhibition of PKD1 assessed as remaining enzyme activity at 1 uM relative to DMSO
[15] = biological target: Tyrosine-protein kinase CSK (Homo sapiens) (UniProt P41240); assay: Inhibition of CSK assessed as remaining enzyme activity at 1 uM relative to DMSO; in short: as §3
[16] = biological target: Mitogen-activated protein kinase 15 (Homo sapiens) (UniProt Q8TD08); assay: Inhibition of ERK8 assessed as remaining enzyme activity at 1 uM relative to DMSO; in short: as §3
[17] = biological target: MAP kinase-interacting serine/threonine-protein kinase 1 (Homo sapiens) (UniProt Q9BUB5); assay: Inhibition of MNK1 assessed as remaining enzyme activity at 3 uM relative to DMSO; in short: as §2
[18] = biological target: Serine/threonine-protein kinase PLK1 (Homo sapiens) (UniProt P53350); assay: Inhibition of PLK1 assessed as remaining enzyme activity at 3 uM relative to DMSO
[19] = biological target: Mitogen-activated protein kinase 8 (Homo sapiens) (UniProt P45983); assay: Inhibition of JNK1 assessed as remaining enzyme activity at 3 uM relative to DMSO; in short: as §3
[20] = biological target: Mitogen-activated protein kinase kinase kinase 9 (Homo sapiens) (UniProt P80192); assay: Inhibition of MLK1 assessed as remaining enzyme activity at 3 uM relative to DMSO; in short: as §2
[21] = biological target: Mitogen-activated protein kinase 11 (Homo sapiens) (UniProt Q15759); assay: Inhibition of p38beta assessed as remaining enzyme activity at 3 uM relative to DMSO
[22] = biological target: Homeodomain-interacting protein kinase 2 (Homo sapiens) (UniProt Q9H2X6); assay: Inhibition of HIPK2 assessed as remaining enzyme activity at 3 uM relative to DMSO; in short: as §3
[23] = biological target: Protein kinase C alpha type (Homo sapiens) (UniProt P17252); assay: Inhibition of PKCalpha assessed as remaining enzyme activity at 3 uM relative to DMSO
[24] = biological target: Glycogen synthase kinase-3 beta (Homo sapiens) (UniProt P49841); assay: Inhibition of GSK3-beta assessed as remaining enzyme activity at 3 uM relative to DMSO; in short: as §3
[25] = biological target: Calcium/calmodulin-dependent protein kinase type 1 (Homo sapiens) (UniProt Q14012); assay: Inhibition of CAMK1 assessed as remaining enzyme activity at 3 uM relative to DMSO
[26] = biological target: Serine/threonine-protein kinase PAK 5 (Homo sapiens) (UniProt Q9P286); assay: Inhibition of PAK5 assessed as remaining enzyme activity at 3 uM relative to DMSO; in short: as §2
[27] = biological target: RAC-beta serine/threonine-protein kinase (Homo sapiens) (UniProt P31751); assay: Inhibition of PKBbeta assessed as remaining enzyme activity at 3 uM relative to DMSO; in short: as §2
[28] = biological target: Mitogen-activated protein kinase 12 (Homo sapiens) (UniProt P53778); assay: Inhibition of p38-gamma assessed as remaining enzyme activity at 3 uM relative to DMSO
[29] = biological target: Ribosomal protein S6 kinase alpha-3 (Homo sapiens) (UniProt P51812); assay: Inhibition of RSK2 assessed as remaining enzyme activity at 3 uM relative to DMSO

RAC-beta serine/threonine-protein kinase (Homo sapiens), sequence (P31751 whole entry): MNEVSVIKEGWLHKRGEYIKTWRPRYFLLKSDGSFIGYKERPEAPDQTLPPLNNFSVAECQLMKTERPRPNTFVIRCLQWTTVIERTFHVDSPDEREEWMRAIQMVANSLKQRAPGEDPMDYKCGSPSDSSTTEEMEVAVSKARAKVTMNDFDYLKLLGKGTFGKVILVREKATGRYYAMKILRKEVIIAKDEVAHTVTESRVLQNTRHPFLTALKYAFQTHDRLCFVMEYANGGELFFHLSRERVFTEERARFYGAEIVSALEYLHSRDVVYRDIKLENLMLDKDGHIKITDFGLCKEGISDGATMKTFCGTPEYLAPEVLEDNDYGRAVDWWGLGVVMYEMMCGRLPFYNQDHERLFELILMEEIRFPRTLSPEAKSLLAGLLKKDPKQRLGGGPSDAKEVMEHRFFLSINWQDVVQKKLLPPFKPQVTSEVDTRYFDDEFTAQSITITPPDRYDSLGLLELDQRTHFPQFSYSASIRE
Interleukin-1 receptor-associated kinase 4 (Homo sapiens), sequence (Q9NWZ3 whole entry): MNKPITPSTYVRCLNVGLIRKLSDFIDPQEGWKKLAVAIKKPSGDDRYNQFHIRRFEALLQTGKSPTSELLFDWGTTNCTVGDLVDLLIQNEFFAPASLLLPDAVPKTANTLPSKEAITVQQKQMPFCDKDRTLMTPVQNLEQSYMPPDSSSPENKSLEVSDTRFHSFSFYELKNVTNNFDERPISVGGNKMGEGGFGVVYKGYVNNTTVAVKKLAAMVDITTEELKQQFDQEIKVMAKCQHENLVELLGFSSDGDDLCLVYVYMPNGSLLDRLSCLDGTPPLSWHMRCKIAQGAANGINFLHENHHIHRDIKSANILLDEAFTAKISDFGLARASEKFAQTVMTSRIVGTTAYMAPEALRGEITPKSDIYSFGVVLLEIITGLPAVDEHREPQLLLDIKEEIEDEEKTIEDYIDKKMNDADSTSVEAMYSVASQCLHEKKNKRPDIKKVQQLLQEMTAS
Tyrosine-protein kinase Fyn (Homo sapiens), sequence (P06241 2-537 limits assumed): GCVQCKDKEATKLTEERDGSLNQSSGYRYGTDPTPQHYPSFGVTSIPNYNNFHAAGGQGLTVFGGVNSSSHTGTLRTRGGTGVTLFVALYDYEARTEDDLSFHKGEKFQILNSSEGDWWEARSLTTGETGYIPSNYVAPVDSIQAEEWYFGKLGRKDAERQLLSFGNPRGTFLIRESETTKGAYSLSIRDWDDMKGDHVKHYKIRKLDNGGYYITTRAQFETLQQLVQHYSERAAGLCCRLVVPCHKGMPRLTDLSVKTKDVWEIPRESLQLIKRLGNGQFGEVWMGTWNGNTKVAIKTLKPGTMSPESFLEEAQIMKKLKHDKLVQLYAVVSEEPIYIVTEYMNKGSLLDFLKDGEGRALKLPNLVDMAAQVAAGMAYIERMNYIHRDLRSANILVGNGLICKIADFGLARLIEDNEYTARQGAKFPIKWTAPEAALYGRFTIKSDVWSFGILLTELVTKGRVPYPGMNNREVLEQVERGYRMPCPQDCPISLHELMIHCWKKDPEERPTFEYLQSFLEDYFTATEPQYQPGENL
Calcium/calmodulin-dependent protein kinase type 1 (Homo sapiens), sequence (Q14012 whole entry, looked up): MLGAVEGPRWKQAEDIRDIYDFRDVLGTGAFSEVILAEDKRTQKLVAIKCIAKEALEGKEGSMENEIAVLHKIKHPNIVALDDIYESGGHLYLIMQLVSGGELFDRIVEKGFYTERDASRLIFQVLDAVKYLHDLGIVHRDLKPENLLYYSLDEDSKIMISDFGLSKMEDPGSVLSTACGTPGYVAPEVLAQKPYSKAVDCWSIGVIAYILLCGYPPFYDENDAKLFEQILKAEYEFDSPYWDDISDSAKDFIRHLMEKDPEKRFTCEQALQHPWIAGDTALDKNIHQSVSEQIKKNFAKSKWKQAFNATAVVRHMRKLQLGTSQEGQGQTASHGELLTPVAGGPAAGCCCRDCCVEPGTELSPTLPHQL
Mitogen-activated protein kinase kinase kinase 9 (Homo sapiens), sequence (P80192 whole entry, looked up): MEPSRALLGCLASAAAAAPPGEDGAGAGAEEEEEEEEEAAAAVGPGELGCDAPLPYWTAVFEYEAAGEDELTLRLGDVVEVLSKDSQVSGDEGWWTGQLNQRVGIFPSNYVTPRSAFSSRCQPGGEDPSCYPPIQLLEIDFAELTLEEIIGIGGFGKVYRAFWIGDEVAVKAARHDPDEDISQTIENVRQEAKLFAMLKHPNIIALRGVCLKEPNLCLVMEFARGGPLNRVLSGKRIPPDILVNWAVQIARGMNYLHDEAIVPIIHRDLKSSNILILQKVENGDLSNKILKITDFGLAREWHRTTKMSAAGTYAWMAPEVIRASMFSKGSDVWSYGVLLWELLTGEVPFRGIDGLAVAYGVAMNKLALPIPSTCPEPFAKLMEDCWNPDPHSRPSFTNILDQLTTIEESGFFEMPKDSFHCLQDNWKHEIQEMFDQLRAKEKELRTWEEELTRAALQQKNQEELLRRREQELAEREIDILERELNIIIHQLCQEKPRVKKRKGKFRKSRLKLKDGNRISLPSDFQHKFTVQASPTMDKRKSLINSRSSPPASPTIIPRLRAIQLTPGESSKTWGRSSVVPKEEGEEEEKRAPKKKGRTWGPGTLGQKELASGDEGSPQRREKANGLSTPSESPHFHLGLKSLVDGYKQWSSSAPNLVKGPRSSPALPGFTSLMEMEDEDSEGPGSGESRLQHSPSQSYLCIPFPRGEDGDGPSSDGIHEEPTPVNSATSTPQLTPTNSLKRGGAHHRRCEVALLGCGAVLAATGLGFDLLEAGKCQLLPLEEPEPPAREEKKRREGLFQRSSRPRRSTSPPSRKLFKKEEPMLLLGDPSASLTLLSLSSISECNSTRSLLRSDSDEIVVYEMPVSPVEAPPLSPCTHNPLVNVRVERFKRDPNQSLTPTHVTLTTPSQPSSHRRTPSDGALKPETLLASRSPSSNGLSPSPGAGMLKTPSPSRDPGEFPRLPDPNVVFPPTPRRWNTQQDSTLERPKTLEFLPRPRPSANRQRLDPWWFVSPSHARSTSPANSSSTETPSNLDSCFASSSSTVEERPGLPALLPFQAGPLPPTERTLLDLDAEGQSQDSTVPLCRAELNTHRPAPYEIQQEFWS
Mitogen-activated protein kinase 11 (Homo sapiens), sequence (Q15759 whole entry): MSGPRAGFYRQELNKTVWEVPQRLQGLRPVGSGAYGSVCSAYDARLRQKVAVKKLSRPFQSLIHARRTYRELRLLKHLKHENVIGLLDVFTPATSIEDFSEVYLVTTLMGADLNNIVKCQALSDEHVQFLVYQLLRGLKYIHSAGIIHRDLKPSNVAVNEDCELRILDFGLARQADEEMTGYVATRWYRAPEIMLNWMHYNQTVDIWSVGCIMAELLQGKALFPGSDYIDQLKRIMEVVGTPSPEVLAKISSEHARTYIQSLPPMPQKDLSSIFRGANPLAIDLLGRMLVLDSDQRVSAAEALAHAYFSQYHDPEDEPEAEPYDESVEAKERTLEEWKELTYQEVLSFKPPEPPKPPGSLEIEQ
Ribosomal protein S6 kinase alpha-6 (Homo sapiens), sequence (Q9UK32 whole entry, the tested form may be a part): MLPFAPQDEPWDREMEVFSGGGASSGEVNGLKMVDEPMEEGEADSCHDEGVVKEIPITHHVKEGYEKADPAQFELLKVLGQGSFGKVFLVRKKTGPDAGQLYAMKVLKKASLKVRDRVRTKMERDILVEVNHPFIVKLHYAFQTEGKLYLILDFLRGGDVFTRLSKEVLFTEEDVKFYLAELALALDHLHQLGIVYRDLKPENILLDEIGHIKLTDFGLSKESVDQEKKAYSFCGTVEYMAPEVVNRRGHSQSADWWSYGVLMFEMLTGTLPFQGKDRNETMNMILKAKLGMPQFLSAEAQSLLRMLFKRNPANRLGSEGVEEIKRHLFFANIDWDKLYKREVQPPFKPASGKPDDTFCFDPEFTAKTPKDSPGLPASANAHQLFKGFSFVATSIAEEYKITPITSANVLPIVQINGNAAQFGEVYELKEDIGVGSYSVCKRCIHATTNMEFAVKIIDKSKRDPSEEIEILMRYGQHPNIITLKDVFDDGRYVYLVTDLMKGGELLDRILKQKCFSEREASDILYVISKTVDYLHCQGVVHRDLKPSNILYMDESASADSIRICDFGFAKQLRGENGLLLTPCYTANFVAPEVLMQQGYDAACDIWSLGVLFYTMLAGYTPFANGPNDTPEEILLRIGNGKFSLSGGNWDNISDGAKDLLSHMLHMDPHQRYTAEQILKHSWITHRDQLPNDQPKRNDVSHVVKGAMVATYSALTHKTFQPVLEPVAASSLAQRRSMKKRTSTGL
Serine/threonine-protein kinase pim-1 (Homo sapiens), sequence (P11309 whole entry, looked up): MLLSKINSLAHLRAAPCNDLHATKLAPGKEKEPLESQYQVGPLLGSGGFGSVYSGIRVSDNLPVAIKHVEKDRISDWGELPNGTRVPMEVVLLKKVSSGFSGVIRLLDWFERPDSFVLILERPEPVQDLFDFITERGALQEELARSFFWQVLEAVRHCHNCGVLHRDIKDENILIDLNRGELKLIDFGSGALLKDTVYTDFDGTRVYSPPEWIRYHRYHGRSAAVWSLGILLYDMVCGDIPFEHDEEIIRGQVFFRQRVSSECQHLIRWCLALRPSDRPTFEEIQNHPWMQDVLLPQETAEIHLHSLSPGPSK
Serine/threonine-protein kinase NLK (Homo sapiens), sequence (Q9UBE8 whole entry): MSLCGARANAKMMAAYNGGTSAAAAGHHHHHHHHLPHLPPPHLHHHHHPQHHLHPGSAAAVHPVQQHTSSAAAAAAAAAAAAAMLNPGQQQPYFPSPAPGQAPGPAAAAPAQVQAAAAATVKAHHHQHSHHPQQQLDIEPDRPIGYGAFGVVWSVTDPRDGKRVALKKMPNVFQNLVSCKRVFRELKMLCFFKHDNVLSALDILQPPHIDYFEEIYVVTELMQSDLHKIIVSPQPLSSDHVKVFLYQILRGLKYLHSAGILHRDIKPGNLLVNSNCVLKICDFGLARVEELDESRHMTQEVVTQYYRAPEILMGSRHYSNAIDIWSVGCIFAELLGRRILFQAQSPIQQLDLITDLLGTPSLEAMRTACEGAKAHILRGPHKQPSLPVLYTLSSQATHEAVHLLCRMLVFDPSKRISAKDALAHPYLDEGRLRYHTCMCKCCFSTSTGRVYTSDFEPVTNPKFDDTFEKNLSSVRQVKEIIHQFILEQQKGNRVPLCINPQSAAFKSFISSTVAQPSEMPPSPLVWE

Activity [1]: 0.25% | Activity [2]: 104% | Activity [3]: 62% | Activity [4]: 82% | Activity [5]: 22% | Activity [6]: 83% | Activity [7]: 88% | Activity [8]: 96% | Activity [9]: 79% | Activity [10]: 12% | Activity [11]: 5.8% | Activity [12]: 102% | Activity [13]: 81% | Activity [14]: 92% | Activity [15]: 31%
SMILES: COc1ccccc1-n1c(-c2cc(O)ccc2C)cn2c3c(=O)[nH]c(=O)n(C)c3nc12
Activity [16]: 97%

Activity [17]: 93% | Activity [18]: 89% | Activity [19]: 106% | Activity [20]: 85% | Activity [21]: 93% | Activity [22]: 114% | Activity [23]: 97% | Activity [24]: 102% | Activity [25]: 93% | Activity [26]: 94% | Activity [27]: 104% | Activity [28]: 92% | Activity [29]: 105%
SMILES: COc1ccccc1-n1c(-c2ccccc2C)cn2c3c(=O)[nH]c(=O)n(C)c3nc12
